From ChEMBL document CHEMBL4152296, “Synthesis, biological evaluation and molecular modeling of novel azaspiro dihydrotriazines as influenza virus inhibitors targeting the host factor dihydrofolate reductase (DHFR)” (Eur J Med Chem, 2018)
Activity calls are given as the source filed them. The calls are words filed in the database; no cut-off is given here.

What was measured:
Influenza B virus = assay: Antiviral activity against Influenza B virus B/Ned/537/05 infected in MDCK cells assessed as protection against virus-induced reduction in cell viability after 3 to 6 days by MTS assay; format: functional, organism-based; settings: B/Ned/537/05, MDCK
Outline: (§1)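 MDCK cells seeded at 9000/well and infected one day later (semiconfluent) with 100 CCID50 virus. Medium was FCS-free Ultra MDCK with 2 μg/mL TPCK-trypsin. Serial five-fold compound dilutions (top 100 μM) were added with the virus, followed by 3–6 days at 35 °C. MTS read-out gave % protection versus virus and mock controls. EC50 was interpolated from semi-log curves; mean of two or three experiments.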

[1] = test system: Human immunodeficiency virus; assay: Antiviral activity against HIV; format: functional, organism-based
[2] = Cytotoxicity against MDCK cells assessed as alterations in normal cell morphology measured after 3 to 6 days by microscopic analysis; format: cell-based, Canis lupus familiaris; settings: dog
Outline: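 Uninfected MDCK cultures in FCS-free Ultra MDCK medium with trypsin received five-fold compound dilutions (up to […]) for 3–6 days at 35 °C. Microscopy scored morphology, and MCC was taken as the lowest concentration causing minimal rounding, shrinking or lysis.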

Coxsackievirus B4 = assay: Antiviral activity against Coxsackie B4 virus infected in human HeLa cells assessed as inhibition of virus-induced cytopathic effect after 3 to 6 days by MTS assay; format: functional, organism-based
Human alphaherpesvirus 1 = assay: Antiviral activity against Herpes simplex virus type 1 infected in human HEL299 cells assessed as inhibition of virus-induced cytopathic effect after 3 to 6 days by MTS assay; format: functional, organism-based
[3] = test system: Respiratory syncytial virus; assay: Antiviral activity against Respiratory syncytial virus Long infected in human HeLa cells assessed as inhibition of virus-induced cytopathic effect after 3 to 6 days by MTS based microscopy; format: functional, organism-based
Sindbis virus = assay: Antiviral activity against Sindbis virus infected in African green monkey Vero cells assessed as inhibition of virus-induced cytopathic effect after 3 to 6 days by MTS assay; format: functional, organism-based
Punta Toro virus = assay: Antiviral activity against Punta Toro virus infected in African green monkey Vero cells assessed as inhibition of virus-induced cytopathic effect after 3 to 6 days by MTS assay; format: functional, organism-based
Human alphaherpesvirus 2 = assay: Antiviral activity against Herpes simplex virus type 2 infected in human HEL299 cells assessed as inhibition of virus-induced cytopathic effect after 3 to 6 days by MTS assay; format: functional, organism-based
Vaccinia virus = assay: Antiviral activity against Vaccinia virus infected in human HEL299 cells assessed as inhibition of virus-induced cytopathic effect after 3 to 6 days by MTS assay; format: functional, organism-based; settings: Orthopoxvirus vaccinia
[4] = test system: Mammalian orthoreovirus 1; assay: Antiviral activity against Reovirus-1 infected in African green monkey Vero cells assessed as inhibition of virus-induced cytopathic effect after 3 to 6 days by MTS assay; format: functional, organism-based
Yellow fever virus = assay: Antiviral activity against Yellow fever virus infected in African green monkey Vero cells assessed as inhibition of virus-induced cytopathic effect after 3 to 6 days by MTS assay; format: functional, organism-based
Vero = assay: Cytotoxicity against African green monkey Vero cells assessed as reduction in cell viability measured after 3 to 6 days by MTS assay; format: cell-based; settings: chlorocebus sabaeus
Human coronavirus 229E = assay: Antiviral activity against Human coronavirus 229E infected in human HEL299 cells assessed as inhibition of virus-induced cytopathic effect after 3 to 6 days by MTS assay; format: functional, organism-based
Human respirovirus 3 = assay: Antiviral activity against Parainfluenza virus 3 infected in African green monkey Vero cells assessed as inhibition of virus-induced cytopathic effect after 3 to 6 days by MTS assay; format: functional, organism-based
Human adenovirus 2 = assay: Antiviral activity against Human adenovirus type 2 infected in human HEL299 cells assessed as inhibition of virus-induced cytopathic effect after 3 to 6 days by MTS assay; format: functional, organism-based
Influenza A virus = assay: Antiviral activity against Influenza A virus (A/Puerto Rico/8/34(H1N1)) infected in MDCK cells assessed as protection against virus-induced reduction in cell viability after 3 to 6 days by MTS assay; format: functional, organism-based; settings: A/Puerto Rico/8/1934(H1N1); outline: as §1
[5] = test system: Vesicular stomatitis virus; assay: Antiviral activity against Vesicular stomatitis virus infected in human HEL299 cells assessed as inhibition of virus-induced cytopathic effect after 3 to 6 days by MTS assay; format: functional, organism-based
[6] = Cytotoxicity against human HeLa cells assessed as alterations in normal cell morphology measured after 3 to 6 days by microscopic analysis; format: cell-based
Outline: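 Mock-infected HeLa cultures in 2% FCS medium received serial five-fold dilutions […] for 3–6 days at 37 °C. MCC was the lowest concentration giving microscopically visible minimal change in cell morphology (rounding, shrinking, lysis).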

MDCK = assay: Cytotoxicity against MDCK cells assessed as reduction in cell viability measured after 3 to 6 days by MTS assay; format: cell-based, Canis lupus familiaris; settings: dog
Outline: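 Mock-infected MDCK plates were run in parallel (FCS-free Ultra MDCK medium with TPCK-trypsin) with serial five-fold dilutions up to […], 35 °C for 3–6 days. CC50 was interpolated from semi-log dose-response curves; mean of two or three experiments.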

| Structure (SMILES) | EC50 (Influenza B virus) [µM] | Activity [1] | MCC [2] [µM] | Activity (Coxsackievirus B4) | Activity (Human alphaherpesvirus 1) | EC50 [3] [µM] | Activity (Sindbis virus) | Activity (Punta Toro virus) | Activity (Human alphaherpesvirus 2) | Activity (Vaccinia virus) | Activity [4] | Activity (Yellow fever virus) | Activity (Vero) | Activity (Human coronavirus 229E) | Activity (Human respirovirus 3) | Activity (Human adenovirus 2) | EC50 (Influenza A virus) [µM] | Activity [5] | MCC [6] [µM] | CC50 (MDCK) [µM] |
| --- | --- | --- | --- | --- | --- | --- | --- | --- | --- | --- | --- | --- | --- | --- | --- | --- | --- | --- | --- | --- |
| COc1cccc(N2C(N)=NC(N)=NC23CCNCC3)c1 | > 100 | inactive | > 100 | inactive | inactive | > 100 | inactive | inactive | inactive | inactive | inactive | inactive | Non-Toxic | inactive | inactive | inactive | > 100 | inactive | > 100 | > 100 |
| CCCN1C(N)=NC(N)=NC12CCN(C(=O)c1c(C)noc1C)CC2 | > 100 | inactive | > 100 | inactive | inactive | > 100 | inactive | inactive | inactive | inactive | inactive | inactive | Non-Toxic | inactive | inactive | inactive | > 100 | inactive | > 100 | > 100 |
| COCCN1C(N)=NC(N)=NC12CCN(C(=O)c1cccn1C)CC2 | > 100 | inactive | > 100 | inactive | inactive | > 100 | inactive | inactive | inactive | inactive | inactive | inactive | Non-Toxic | inactive | inactive | inactive | > 100 | inactive | > 100 | > 100 |
| COc1cccc(N2C(N)=NC(N)=NC23CCN(C(=O)OC(C)(C)C)CC3)c1 | 39 | inactive | ≥ 100 | inactive | inactive | > 100 | inactive | inactive | inactive | inactive | inactive | inactive | Non-Toxic | inactive | inactive | inactive | 87 | inactive | > 100 | > 100 |
| NC(=O)c1ncn([C@@H]2O[C@H](CO)[C@@H](O)[C@H]2O)n1 [RIBAVIRIN] | 3.2 | – | ≥ 20 | – | – | – | – | – | – | – | – | – | – | – | – | – | 11 | – | > 250 | – |
| NC12CC3CC(CC(C3)C1)C2 [AMANTADINE] | > 500 | – | > 500 | – | – | – | – | – | – | – | – | – | – | – | – | – | 26 | – | – | > 500 |
| CC(N)C12CC3CC(CC(C3)C1)C2 (configuration not stated) [RIMANTADINE] | > 500 | – | ≥ 500 | – | – | – | – | – | – | – | – | – | – | – | – | – | 28 | – | – | > 500 |
